# Data: ChEMBL document CHEMBL4689842, “EUbOPEN Chemogenomics Library wave 1” (2021)
# System: HEK-293T
# Test: Multiplex assay against HEK293T;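 as to Population Tubulin-Different-Phenotype (%): share of the cells with healthy nuclei that show this phenotype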
# Type: toxicity, cell-based
# Details: human
# Summary of the method: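 With compound added, live cells were imaged on a CQ1 microscope at 37°C and 5% CO2; staining with Hoechst33342, BioTracker Green Microtubule Cytoskeleton Dye, MitoTracker Red and Annexin V Alexa Fluor 680 had been done at seeding. The CellPathfinder machine-learning gating scheme split cells into Hoechst high-intensity objects or normal cells, normal cells into healthy, pyknosed or fragmented nuclei, and pyknosed cells into mitotic or apoptotic. The tubulin, mitochondrial-mass and membrane-permeability phenotypes are per cents of healthy-nucleus cells.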
# [1] = 12 h, 1 µM, compound concentration 1 uM, replicate 1
# [2] = 12 h, 1 µM, compound concentration 1 uM, replicate 2
# [3] = 12 h, 10 µM, compound concentration 10 uM, replicate 1
# [4] = 12 h, 10 µM, compound concentration 10 uM, replicate 2
# [5] = 24 h, 1 µM, compound concentration 1 uM, replicate 1
# [6] = 24 h, 1 µM, compound concentration 1 uM, replicate 2
# [7] = 24 h, 10 µM, compound concentration 10 uM, replicate 1
# [8] = 24 h, 10 µM, compound concentration 10 uM, replicate 2
# [9] = 48 h, 1 µM, compound concentration 1 uM, replicate 1
# [10] = 48 h, 1 µM, compound concentration 1 uM, replicate 2
# [11] = 48 h, 10 µM, compound concentration 10 uM, replicate 1
# [12] = 48 h, 10 µM, compound concentration 10 uM, replicate 2
smiles,measurement,setting,value
CCOc1cc(N2CCC(O)CC2)ccc1Nc1ncc2c(n1)N(C1CCCC1)CCC(=O)N2C,Population Apoptotic (%),[1],17%
same,Population Fragmented Nuclei (%),[1],18%
same,Population Healthy Nuclei (%),[1],58%
same,Population Hoechst High Intensity Objects (%),[1],13%
same,Population Membrane Permeable-Phenotype (%),[1],3%
same,Population Mitochondria Different-Phenotype (%),[1],5%
same,Population Mitotic Cells (%),[1],82%
same,Population Normal (%),[1],86%
same,Population Pyknosed Nuclei (%),[1],22%
same,Population Tubulin-Different-Phenotype (%),[1],3%
same,Total Cell Count,[1],614
same,Population Apoptotic (%),[2],4%
same,Population Fragmented Nuclei (%),[2],6%
same,Population Healthy Nuclei (%),[2],87%
same,Population Hoechst High Intensity Objects (%),[2],2%
same,Population Membrane Permeable-Phenotype (%),[2],1%
same,Population Mitochondria Different-Phenotype (%),[2],15%
same,Population Mitotic Cells (%),[2],95%
same,Population Normal (%),[2],97%
same,Population Pyknosed Nuclei (%),[2],5%
same,Population Tubulin-Different-Phenotype (%),[2],5%
same,Total Cell Count,[2],1724
same,Population Apoptotic (%),[3],14%
same,Population Fragmented Nuclei (%),[3],18%
same,Population Healthy Nuclei (%),[3],62%
same,Population Hoechst High Intensity Objects (%),[3],13%
same,Population Membrane Permeable-Phenotype (%),[3],4%
same,Population Mitochondria Different-Phenotype (%),[3],5%
same,Population Mitotic Cells (%),[3],85%
same,Population Normal (%),[3],86%
same,Population Pyknosed Nuclei (%),[3],19%
same,Population Tubulin-Different-Phenotype (%),[3],4%
same,Total Cell Count,[3],550
same,Population Apoptotic (%),[4],8%
same,Population Fragmented Nuclei (%),[4],9%
same,Population Healthy Nuclei (%),[4],86%
same,Population Hoechst High Intensity Objects (%),[4],1%
same,Population Membrane Permeable-Phenotype (%),[4],0%
same,Population Mitotic Cells (%),[4],92%
same,Population Normal (%),[4],98%
same,Population Pyknosed Nuclei (%),[4],4%
same,Population Tubulin-Different-Phenotype (%),[4],2%
same,Total Cell Count,[4],1779
same,Population Apoptotic (%),[5],19%
same,Population Fragmented Nuclei (%),[5],16%
same,Population Healthy Nuclei (%),[5],73%
same,Population Hoechst High Intensity Objects (%),[5],7%
same,Population Membrane Permeable-Phenotype (%),[5],2%
same,Population Mitochondria Different-Phenotype (%),[5],4%
same,Population Mitotic Cells (%),[5],80%
same,Population Normal (%),[5],92%
same,Population Pyknosed Nuclei (%),[5],9%
same,Population Tubulin-Different-Phenotype (%),[5],3%
same,Total Cell Count,[5],619
same,Population Apoptotic (%),[6],4%
same,Population Fragmented Nuclei (%),[6],26%
same,Population Healthy Nuclei (%),[6],72%
same,Population Hoechst High Intensity Objects (%),[6],3%
same,Population Membrane Permeable-Phenotype (%),[6],0%
same,Population Mitochondria Different-Phenotype (%),[6],3%
same,Population Mitotic Cells (%),[6],95%
same,Population Normal (%),[6],96%
same,Population Pyknosed Nuclei (%),[6],1%
same,Population Tubulin-Different-Phenotype (%),[6],1%
same,Total Cell Count,[6],2649
same,Population Apoptotic (%),[7],19%
same,Population Fragmented Nuclei (%),[7],13%
same,Population Healthy Nuclei (%),[7],76%
same,Population Hoechst High Intensity Objects (%),[7],6%
same,Population Membrane Permeable-Phenotype (%),[7],8%
same,Population Mitochondria Different-Phenotype (%),[7],5%
same,Population Mitotic Cells (%),[7],80%
same,Population Normal (%),[7],93%
same,Population Pyknosed Nuclei (%),[7],9%
same,Population Tubulin-Different-Phenotype (%),[7],2%
same,Total Cell Count,[7],597
same,Population Apoptotic (%),[8],0%
same,Population Fragmented Nuclei (%),[8],27%
same,Population Healthy Nuclei (%),[8],70%
same,Population Hoechst High Intensity Objects (%),[8],3%
same,Population Membrane Permeable-Phenotype (%),[8],2%
same,Population Mitochondria Different-Phenotype (%),[8],0%
same,Population Mitotic Cells (%),[8],100%
same,Population Normal (%),[8],96%
same,Population Pyknosed Nuclei (%),[8],1%
same,Total Cell Count,[8],3112
Cl.Cl.Nc1ncnc2c1c(-c1cccc(OCc3ccccc3)c1)cn2[C@H]1C[C@@H](CN2CCC2)C1,Population Apoptotic (%),[1],69%
same,Population Fragmented Nuclei (%),[1],13%
same,Population Healthy Nuclei (%),[1],17%
same,Population Hoechst High Intensity Objects (%),[1],24%
same,Population Membrane Permeable-Phenotype (%),[1],5%
same,Population Mitochondria Different-Phenotype (%),[1],94%
same,Population Mitotic Cells (%),[1],30%
same,Population Normal (%),[1],75%
same,Population Pyknosed Nuclei (%),[1],68%
same,Population Tubulin-Different-Phenotype (%),[1],88%
same,Total Cell Count,[1],270
same,Population Apoptotic (%),[2],56%
same,Population Fragmented Nuclei (%),[2],5%
same,Population Healthy Nuclei (%),[2],23%
same,Population Hoechst High Intensity Objects (%),[2],10%
same,Population Membrane Permeable-Phenotype (%),[2],2%
same,Population Mitochondria Different-Phenotype (%),[2],97%
same,Population Mitotic Cells (%),[2],43%
same,Population Normal (%),[2],89%
same,Population Pyknosed Nuclei (%),[2],71%
same,Population Tubulin-Different-Phenotype (%),[2],97%
same,Total Cell Count,[2],199
same,Population Fragmented Nuclei (%),[3],18%
same,Population Healthy Nuclei (%),[3],12%
same,Population Hoechst High Intensity Objects (%),[3],20%
same,Population Membrane Permeable-Phenotype (%),[3],3%
same,Population Mitochondria Different-Phenotype (%),[3],100%
same,Population Normal (%),[3],79%
same,Population Pyknosed Nuclei (%),[3],69%
same,Population Tubulin-Different-Phenotype (%),[3],84%
same,Total Cell Count,[3],264
same,Population Apoptotic (%),[4],95%
same,Population Fragmented Nuclei (%),[4],21%
same,Population Healthy Nuclei (%),[4],6%
same,Population Hoechst High Intensity Objects (%),[4],23%
same,Population Membrane Permeable-Phenotype (%),[4],9%
same,Population Mitochondria Different-Phenotype (%),[4],81%
same,Population Mitotic Cells (%),[4],4%
same,Population Normal (%),[4],77%
same,Population Pyknosed Nuclei (%),[4],71%
same,Population Tubulin-Different-Phenotype (%),[4],54%
same,Total Cell Count,[4],213
same,Population Apoptotic (%),[5],70%
same,Population Fragmented Nuclei (%),[5],14%
same,Population Healthy Nuclei (%),[5],18%
same,Population Hoechst High Intensity Objects (%),[5],25%
same,Population Membrane Permeable-Phenotype (%),[5],0%
same,Population Mitochondria Different-Phenotype (%),[5],100%
same,Population Mitotic Cells (%),[5],29%
same,Population Normal (%),[5],75%
same,Population Pyknosed Nuclei (%),[5],67%
same,Total Cell Count,[5],260
same,Population Apoptotic (%),[6],67%
same,Population Fragmented Nuclei (%),[6],7%
same,Population Healthy Nuclei (%),[6],43%
same,Population Hoechst High Intensity Objects (%),[6],5%
same,Population Membrane Permeable-Phenotype (%),[6],4%
same,Population Mitochondria Different-Phenotype (%),[6],93%
same,Population Mitotic Cells (%),[6],32%
same,Population Normal (%),[6],94%
same,Population Pyknosed Nuclei (%),[6],49%
same,Population Tubulin-Different-Phenotype (%),[6],91%
same,Total Cell Count,[6],213
same,Population Apoptotic (%),[7],92%
same,Population Fragmented Nuclei (%),[7],17%
same,Population Healthy Nuclei (%),[7],9%
same,Population Hoechst High Intensity Objects (%),[7],22%
same,Population Membrane Permeable-Phenotype (%),[7],0%
same,Population Mitochondria Different-Phenotype (%),[7],100%
same,Population Mitotic Cells (%),[7],7%
same,Population Normal (%),[7],77%
same,Population Pyknosed Nuclei (%),[7],73%
same,Population Tubulin-Different-Phenotype (%),[7],80%
same,Total Cell Count,[7],278
same,Population Apoptotic (%),[8],100%
same,Population Fragmented Nuclei (%),[8],23%
same,Population Healthy Nuclei (%),[8],11%
same,Population Hoechst High Intensity Objects (%),[8],26%
same,Population Membrane Permeable-Phenotype (%),[8],5%
same,Population Mitochondria Different-Phenotype (%),[8],89%
same,Population Mitotic Cells (%),[8],0%
same,Population Normal (%),[8],73%
same,Population Pyknosed Nuclei (%),[8],64%
same,Population Tubulin-Different-Phenotype (%),[8],68%
same,Total Cell Count,[8],227
same,Population Apoptotic (%),[9],74%
same,Population Fragmented Nuclei (%),[9],20%
same,Population Healthy Nuclei (%),[9],21%
same,Population Hoechst High Intensity Objects (%),[9],30%
same,Population Membrane Permeable-Phenotype (%),[9],0%
same,Population Mitochondria Different-Phenotype (%),[9],97%
same,Population Mitotic Cells (%),[9],25%
same,Population Normal (%),[9],70%
same,Population Pyknosed Nuclei (%),[9],57%
same,Population Tubulin-Different-Phenotype (%),[9],78%
same,Total Cell Count,[9],250
same,Population Apoptotic (%),[10],64%
same,Population Fragmented Nuclei (%),[10],6%
same,Population Healthy Nuclei (%),[10],71%
same,Population Hoechst High Intensity Objects (%),[10],11%
same,Population Membrane Permeable-Phenotype (%),[10],1%
same,Population Mitochondria Different-Phenotype (%),[10],87%
same,Population Mitotic Cells (%),[10],35%
same,Population Normal (%),[10],88%
same,Population Pyknosed Nuclei (%),[10],22%
same,Population Tubulin-Different-Phenotype (%),[10],93%
same,Total Cell Count,[10],263
same,Population Apoptotic (%),[11],93%
same,Population Fragmented Nuclei (%),[11],25%
same,Population Healthy Nuclei (%),[11],1%
same,Population Hoechst High Intensity Objects (%),[11],19%
same,Population Membrane Permeable-Phenotype (%),[11],0%
same,Population Mitochondria Different-Phenotype (%),[11],100%
same,Population Mitotic Cells (%),[11],6%
same,Population Normal (%),[11],80%
same,Population Pyknosed Nuclei (%),[11],73%
same,Population Tubulin-Different-Phenotype (%),[11],33%
same,Total Cell Count,[11],315
same,Population Apoptotic (%),[12],98%
same,Population Fragmented Nuclei (%),[12],34%
same,Population Healthy Nuclei (%),[12],17%
same,Population Hoechst High Intensity Objects (%),[12],12%
same,Population Mitotic Cells (%),[12],1%
same,Population Normal (%),[12],87%
same,Population Pyknosed Nuclei (%),[12],48%
same,Population Tubulin-Different-Phenotype (%),[12],88%
same,Total Cell Count,[12],234
